In ChEMBL document CHEMBL4325828, “The Design, Synthesis, and Characterizations of Spore Germination Inhibitors Effective against an Epidemic Strain of Clostridium difficile” (J Med Chem, 2018):

system: Clostridioides difficile; assay: Antibacterial activity against Clostridium difficile R20291 assessed as inhibition of spore germination by measuring heat activated spore germination levels at 125 uM in presence of 6 mM taurocholate and 12 mM glycine measured every minute for 2 hrs by standard optical density assay relative to control; type: functional; parameters: scale not given: the % may be the effect or the level left
Procedure, shortened: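 R20291 spores were screened at a single 125 µM concentration, with germination followed as the fall in absorbance at 580 nm. Compounds not soluble at 125 µM by visual inspection were discarded. Inhibition is relative to untreated spore samples.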

SMILES	Activity [%]
C[C@H](CCC(=O)NCCCO)[C@H]1CC[C@H]2[C@@H]3[C@H](O)C[C@@H]4C[C@H](O)CC[C@]4(C)[C@H]3C[C@H](O)[C@]12C	92
C[C@H](CCC(=O)NCCCN1C(=O)C(=O)c2ccccc21)[C@H]1CC[C@H]2[C@@H]3[C@H](O)C[C@@H]4C[C@H](O)CC[C@]4(C)[C@H]3C[C@H](O)[C@]12C	95
COc1ccc(CCNC(=O)CC[C@@H](C)[C@H]2CC[C@H]3[C@@H]4[C@H](O)C[C@@H]5C[C@H](O)CC[C@]5(C)[C@H]4C[C@H](O)[C@]23C)c(OC)c1	101
C[C@H](CCC(=O)NCCCCNC(=O)OC(C)(C)C)[C@H]1CC[C@H]2[C@@H]3[C@H](O)C[C@@H]4C[C@H](O)CC[C@]4(C)[C@H]3C[C@H](O)[C@]12C	117
CCOC(=O)CCCNC(=O)CC[C@@H](C)[C@H]1CC[C@H]2[C@@H]3[C@H](O)C[C@@H]4C[C@H](O)CC[C@]4(C)[C@H]3C[C@H](O)[C@]12C	95
C[C@H](CCC(=O)NCCCN1C(=O)c2ccccc2C1=O)[C@H]1CC[C@H]2[C@@H]3[C@H](O)C[C@@H]4C[C@H](O)CC[C@]4(C)[C@H]3C[C@H](O)[C@]12C	82
COC(=O)C(NC(=O)CC[C@@H](C)[C@H]1CC[C@H]2[C@@H]3[C@H](O)C[C@@H]4C[C@H](O)CC[C@]4(C)[C@H]3C[C@H](O)[C@]12C)C(C)C (stereo partly drawn)	100
C[C@H](CCC(=O)NCCC#N)[C@H]1CC[C@H]2[C@@H]3[C@H](O)C[C@@H]4C[C@H](O)CC[C@]4(C)[C@H]3C[C@H](O)[C@]12C	112
C[C@H](CCC(=O)NCCc1cccs1)[C@H]1CC[C@H]2[C@@H]3[C@H](O)C[C@@H]4C[C@H](O)CC[C@]4(C)[C@H]3C[C@H](O)[C@]12C	93
C[C@H](CCC(=O)NCCN1CCCC1)[C@H]1CC[C@H]2[C@@H]3[C@H](O)C[C@@H]4C[C@H](O)CC[C@]4(C)[C@H]3C[C@H](O)[C@]12C	101
C[C@H](CCC(=O)NC(CCC(=O)O)C(=O)O)[C@H]1CC[C@H]2[C@@H]3[C@H](O)C[C@@H]4C[C@H](O)CC[C@]4(C)[C@H]3C[C@H](O)[C@]12C (stereo partly drawn)	114
C[C@H](CCC(=O)NCCCN)[C@H]1CC[C@H]2[C@@H]3[C@H](O)C[C@@H]4C[C@H](O)CC[C@]4(C)[C@H]3C[C@H](O)[C@]12C.Cl	124
C[C@H](CCC(=O)NCCCCN)[C@H]1CC[C@H]2[C@@H]3[C@H](O)C[C@@H]4C[C@H](O)CC[C@]4(C)[C@H]3C[C@H](O)[C@]12C.Cl	104
C[C@H](CCC(=O)NCCc1ccccc1)[C@H]1CC[C@H]2[C@@H]3[C@H](O)C[C@@H]4C[C@H](O)CC[C@]4(C)[C@H]3C[C@H](O)[C@]12C	104
C[C@H](CCC(=O)NCCN1C(=O)c2ccccc2C1=O)[C@H]1CC[C@H]2[C@@H]3[C@H](O)C[C@@H]4C[C@H](O)CC[C@]4(C)[C@H]3C[C@H](O)[C@]12C	78
C[C@H](CCC(=O)NCC(c1ccccc1)c1ccccc1)[C@H]1CC[C@H]2[C@@H]3[C@H](O)C[C@@H]4C[C@H](O)CC[C@]4(C)[C@H]3C[C@H](O)[C@]12C	101
C[C@H](CCC(=O)NC(Cc1ccccc1)C(=O)O)[C@H]1CC[C@H]2[C@@H]3[C@H](O)C[C@@H]4C[C@H](O)CC[C@]4(C)[C@H]3C[C@H](O)[C@]12C (stereo partly drawn)	108
COC(=O)C(Cc1ccccc1)NC(=O)CC[C@@H](C)[C@H]1CC[C@H]2[C@@H]3[C@H](O)C[C@@H]4C[C@H](O)CC[C@]4(C)[C@H]3C[C@H](O)[C@]12C (stereo partly drawn)	84
